Consider 3 molecules from ChEMBL document CHEMBL1212790, “Triclosan resistance of Pseudomonas aeruginosa PAO1 is due to FabV, a triclosan-resistant enoyl-acyl carrier protein reductase” (2010).

≈ marks a conversion by molar mass, not a printed value. Calls of active or inactive are those of the source. The calls are words filed in the database; no cut-off is given here.

Data set [1] deals with Escherichia coli. As to the kind of experiment: Antibacterial activity against Escherichia coli MG1655 pZL17 expressing Pseudomonas aeruginosa fabI gene assessed as microbial growth inhibition. Type of data set: functional. The method in brief:
(§1)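 Triclosan MIC on LB agar plates carrying serial dilutions of triclosan; cells plated and plates incubated at 37°C. MIC taken as the triclosan concentration of the first plate without growth. E. coli hosts (W3110, MG1655) carried pBluescript SK(+)-derived plasmids encoding fabV or fabI, or the empty vector.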

Data set [2] relates to Escherichia coli. As to the kind of experiment: Antibacterial activity against Escherichia coli W3110 containing pZL19 expressing sEscherichia coli fabI gene assessed as microbial growth inhibition. It counts as functional. The method in brief:
as §1

In data set [3] the test system is Escherichia coli. The data set can be described thus: Antibacterial activity against Escherichia coli MG1655 containing empty vector pBluescript assessed as microbial growth inhibition. Type of data set: functional. The method in brief: as §1
Data set [4] relates to Escherichia coli. As to the kind of experiment: Antibacterial activity against Escherichia coli MG1655 pZL16 expressing Pseudomonas aeruginosa fabV gene assessed as microbial growth inhibition. It counts as functional. The method in brief: as §1
The subject of data set [5] is Pseudomonas aeruginosa. As to the kind of experiment: Inhibition of wild type Pseudomonas aeruginosa ENR assessed as reduction of [1-14C]acetate incorporation into phospholipids.
Data set [6] deals with Pseudomonas aeruginosa. The data set can be described thus: Antibacterial activity against Pseudomonas aeruginosa PA01 assessed as microbial growth inhibition. It counts as functional.
For data set [7], the system named is Pseudomonas aeruginosa. The data set can be described thus: Inhibition of Pseudomonas aeruginosa PA0170 fabV assessed as reduction of [1-14C]acetate incorporation into phospholipids.
The subject of data set [8] is Pseudomonas aeruginosa. As to the kind of experiment: Antibacterial activity against Pseudomonas aeruginosa PA0272 lacking fabI assessed as microbial growth inhibition.
For data set [9], the target named is T1, Enoyl-[acyl-carrier-protein] reductase [NADH] FabI (Pseudomonas aeruginosa) (UniProt Q9ZFE4).
T1 sequence (whole entry): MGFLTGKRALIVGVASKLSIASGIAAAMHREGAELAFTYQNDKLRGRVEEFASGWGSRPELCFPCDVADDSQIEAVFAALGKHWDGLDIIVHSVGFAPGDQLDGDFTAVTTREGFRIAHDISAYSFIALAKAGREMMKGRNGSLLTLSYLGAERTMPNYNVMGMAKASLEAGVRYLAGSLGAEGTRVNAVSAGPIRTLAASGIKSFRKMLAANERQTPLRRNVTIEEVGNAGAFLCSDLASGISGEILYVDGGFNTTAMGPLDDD
As to the kind of experiment: Inhibition of Pseudomonas aeruginosa PAO272 fabI assessed as reduction of Enoyl-[acyl-carrier-protein] reductase activity at 15 ug/ml. In short, it runs like this:
(§2)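 Cell-extract ENR assay (70 μl) in 0.1 M sodium phosphate pH 7.5 with 0.1 mM NADH and 2 μg of cell extract. Started with 100 μM trans-2-decenoyl-ACP, with or without 15 μg/ml triclosan. NADH-dependent activity followed as the drop in A340. Means plus standard deviations of three experiments.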

For data set [10], the target named is T1, Enoyl-[acyl-carrier-protein] reductase [NADH] FabI (Pseudomonas aeruginosa). As to the kind of experiment: Inhibition of Pseudomonas aeruginosa fabI activity assessed as conversion of 3-hydroxydecanoyl-ACP to trans-2-decenoyl-ACP at 10 ug/ml in presence of 2.5 M urea. The method in brief:
(§3)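 3-Hydroxydecanoyl-ACP dehydrated to trans-2-decenoyl-ACP with E. coli FabZ, then split into tubes holding dried triclosan (added from an ethanol stock and dried down). Purified His-tagged PaFabV or PaFabI added; reduction in 0.1 M sodium phosphate pH 7.0 with NADH, 1 h. Products resolved by conformationally sensitive PAGE with 2.5 M urea and Coomassie staining.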

Data set [11] shares this target. As to the kind of experiment: Inhibition of Pseudomonas aeruginosa PAO272 fabI assessed as reduction of [1-14C]acetate incorporation into phospholipids.
For data set [12], the system named is Pseudomonas aeruginosa. As to the kind of experiment: Inhibition of Pseudomonas aeruginosa PA0170 fabV assessed as reduction of Enoyl-[acyl-carrier-protein] reductase activity at 15 ug/ml. The method in brief: as §2
Data set [13] relates to Pseudomonas aeruginosa. The data set can be described thus: Antibacterial activity against Pseudomonas aeruginosa PA0170 lacking fabV gene assessed as microbial growth inhibition.
The test system of data set [14] is Escherichia coli. As to the kind of experiment: Antibacterial activity against Escherichia coli MG1655 containing pZL19 expressing Escherichia coli fabI gene assessed as microbial growth inhibition. Type of data set: functional. In short, it runs like this: as §1
In data set [15] the test system is Escherichia coli. As to the kind of experiment: Antibacterial activity against Escherichia coli W3110 containing pZL16 expressing sPseudomonas aeruginosa fabV gene assessed as microbial growth inhibition. Type of data set: functional. The method in brief:
as §1

Data set [16] concerns Escherichia coli. As to the kind of experiment: Antibacterial activity against Escherichia coli W3110 containing pZL17 expressing Pseudomonas aeruginosa fabI gene assessed as microbial growth inhibition. It counts as functional. The method in brief: as §1
For data set [17], the system named is Pseudomonas aeruginosa. The data set can be described thus: Inhibition of wild type Pseudomonas aeruginosa ENR at 15 ug/ml. In short, it runs like this:
as §2

For data set [18], the system named is Escherichia coli. As to the kind of experiment: Antibacterial activity against Escherichia coli W3110 containing empty vector pBluescript at 37 deg C. Type of data set: functional. The method in brief:
as §1

Data set [19] has as its system Pseudomonas aeruginosa. The data set can be described thus: Inhibition of Pseudomonas aeruginosa fabV activity assessed as conversion of […] at 1000 ug/ml in presence of 2.5 M urea. In short, it runs like this: as §3
For data set [20], the system named is Pseudomonas aeruginosa. The data set can be described thus: Activity of Pseudomonas aeruginosa PA0170 fabV in presence of 100 uM NADH. The method in brief: (§4)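 Cell extracts (2 μg) of the P. aeruginosa deletion strains (PAO170 ΔfabV, PAO272 ΔfabI) were assayed for NADH-dependent enoyl-ACP reductase activity in 70 μl of 0.1 M sodium phosphate pH 7.5 with 0.1 mM NADH. Reactions were started with 100 μM trans-2-decenoyl-ACP and run with or without 15 μg/ml triclosan. Values are means plus standard deviations of three experiments.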

Compound in data set [21]: C/C=C/C(=O)SCCNC(=O)CCNC(=O)[C@@H](O)C(C)(C)COP(=O)(O)OP(=O)(O)OC[C@H]1O[C@@H](n2cnc3c(N)ncnc32)[C@H](O)[C@@H]1OP(=O)(O)O
As to the kind of experiment: Inhibition of Pseudomonas aeruginosa PAO272 fabI in presence of 100 uM NADH. In short, it runs like this:
as §4

Turning to `Oc1cc(Cl)ccc1Oc1ccc(Cl)cc1Cl` [TRICLOSAN], the MIC in the data set with Escherichia coli [1] was 4 µg/mL (≈ 13.8 µM); in the data set on Escherichia coli [2], 3 µg/mL (≈ 10.4 µM); with Escherichia coli [3] it was 0.2 µg/mL (≈ 0.691 µM); in the data set on Escherichia coli [4] it was above 2000 µg/mL; in the data set with Pseudomonas aeruginosa [6], above 2000 µg/mL; with Pseudomonas aeruginosa [8] it was above 2000 µg/mL. For the same molecule, the MIC with Pseudomonas aeruginosa [13] is 1 µg/mL (≈ 3.45 µM); in the data set with Escherichia coli [14], 3 µg/mL (≈ 10.4 µM); in the data set on Escherichia coli [15] it was above 2000 µg/mL; in the data set on Escherichia coli [16], 4 µg/mL (≈ 13.8 µM); against Escherichia coli [18], 0.2 µg/mL (≈ 0.691 µM). Besides, the inhibition entry (in the data set on Pseudomonas aeruginosa [5]; in data set [9]; in data set [11]; in the data set on Pseudomonas aeruginosa [19]) was “inactive” each time. Further, the inhibition entry (with Pseudomonas aeruginosa [7]; in [10]) was “Active” throughout. The inhibition in the data set on Pseudomonas aeruginosa [12] came out at 15%; with Pseudomonas aeruginosa [17], 29%.
For the molecule `C/C=C/C(=O)SCCNC(=O)CCNC(=O)[C@@H](O)C(C)(C)COP(=O)(O)OP(=O)(O)OC[C@H]1O[C@@H](n2cnc3c(N)ncnc32)[C@H](O)[C@@H]1OP(=O)(O)O`, in the data set with Pseudomonas aeruginosa [20], the Michaelis-Menten constant (Km) is 704 µM and the Vmax came out at 7.9 nmol/min/mg.

B1: Enoyl-[acyl-carrier-protein] reductase [NADH] FabI (Pseudomonas aeruginosa), Q9ZFE4 (protein)
chain: T1 sequence (whole entry)
On to B1, for which, in data set [21], the Michaelis constant (Km) stood at 4.7 µM and the Vmax worked out at 1.5 nmol/min/mg.
